We go through one molecule from ChEMBL document CHEMBL4261634, “Design and optimization of 2,3-dihydrobenzo[b][1,4]dioxine propanoic acids as novel GPR40 agonists with improved pharmacokinetic and safety profiles” (Bioorg Med Chem, 2018).

The target of data set [1] is T1, Solute carrier organic anion transporter family member 1B1 (Homo sapiens, UniProt Q9Y6L6).
T1 sequence (Q9Y6L6 whole entry): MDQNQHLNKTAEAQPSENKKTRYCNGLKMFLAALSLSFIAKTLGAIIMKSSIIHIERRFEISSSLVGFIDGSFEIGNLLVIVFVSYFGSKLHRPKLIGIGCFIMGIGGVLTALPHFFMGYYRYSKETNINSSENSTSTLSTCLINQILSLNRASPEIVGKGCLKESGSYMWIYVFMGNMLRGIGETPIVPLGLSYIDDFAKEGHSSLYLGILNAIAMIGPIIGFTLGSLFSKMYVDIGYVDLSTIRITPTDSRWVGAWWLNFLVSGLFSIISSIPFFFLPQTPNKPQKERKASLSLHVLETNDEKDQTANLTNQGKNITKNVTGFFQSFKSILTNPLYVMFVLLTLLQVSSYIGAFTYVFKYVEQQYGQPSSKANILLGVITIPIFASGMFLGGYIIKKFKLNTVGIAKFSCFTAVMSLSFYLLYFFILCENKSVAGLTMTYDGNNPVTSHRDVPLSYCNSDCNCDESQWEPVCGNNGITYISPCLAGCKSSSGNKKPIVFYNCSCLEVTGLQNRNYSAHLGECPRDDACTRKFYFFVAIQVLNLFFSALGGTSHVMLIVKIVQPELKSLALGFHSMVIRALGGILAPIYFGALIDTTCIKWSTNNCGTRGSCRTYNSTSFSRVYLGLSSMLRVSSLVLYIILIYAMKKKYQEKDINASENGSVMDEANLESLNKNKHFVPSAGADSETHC
The experiment in a line: Inhibition of human OATP1BA.

Data set [2] addresses ATP-binding cassette sub-family C member 2 (Homo sapiens, UniProt Q92887). Briefly: Inhibition of human MRP2.
A short description of data set [3]: Tmax in Sprague-Dawley rat at 3 mg/kg, po by LC-ESI-MS analysis. The class given is ADME, organism-based. The conditions noted are these: in vivo. In a few lines:
(§1)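 SD rats dosed orally (3 or 10 mg/kg) or by intravenous injection (1 mg/kg). Plasma PK parameters derived per route: Cmax, AUC0-t, Tmax, t1/2 and F after oral dosing; CL, AUC0-t, MRT, t1/2 and Vdss after iv dosing. Mean ± SD from three independent experiments (n = 3).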

Data set [4] deals with Rattus norvegicus. The experiment in a line: Subacute toxicity in Sprague-Dawley rat assessed as effect on organ coefficients at 50 to 100 mg/kg, po administered once daily for 2 weeks. The conditions noted are these: in vivo, 336 h. The class given is organism-based. In a few lines: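 SD rats dosed orally once daily for two weeks at 50 mg/kg and 100 mg/kg. Subacute toxicity was assessed over the dosing period from survival rate, behaviour, food intake and organ coefficients.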

Data set [5] has as its target T2, Solute carrier organic anion transporter family member 1B3 (Homo sapiens, UniProt Q9NPD5).
T2 sequence (Q9NPD5 whole entry): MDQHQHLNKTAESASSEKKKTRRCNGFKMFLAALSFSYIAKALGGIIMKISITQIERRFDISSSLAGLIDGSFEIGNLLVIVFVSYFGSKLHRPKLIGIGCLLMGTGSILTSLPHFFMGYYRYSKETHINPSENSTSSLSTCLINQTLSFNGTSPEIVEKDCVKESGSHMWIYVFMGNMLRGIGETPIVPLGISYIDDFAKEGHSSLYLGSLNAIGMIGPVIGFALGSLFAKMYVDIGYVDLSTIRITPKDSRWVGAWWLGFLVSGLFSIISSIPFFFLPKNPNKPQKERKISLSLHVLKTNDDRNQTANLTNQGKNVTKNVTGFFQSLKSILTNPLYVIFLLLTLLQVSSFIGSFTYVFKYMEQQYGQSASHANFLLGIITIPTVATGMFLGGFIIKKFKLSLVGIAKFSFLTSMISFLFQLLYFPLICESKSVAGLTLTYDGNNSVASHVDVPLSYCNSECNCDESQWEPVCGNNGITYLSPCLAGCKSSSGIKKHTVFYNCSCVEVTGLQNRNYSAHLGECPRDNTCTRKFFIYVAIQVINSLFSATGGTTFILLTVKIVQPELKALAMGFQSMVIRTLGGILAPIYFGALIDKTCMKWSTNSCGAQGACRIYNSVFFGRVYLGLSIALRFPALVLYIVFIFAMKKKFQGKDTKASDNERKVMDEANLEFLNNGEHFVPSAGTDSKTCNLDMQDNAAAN
The experiment in a line: Inhibition of human OATP1B3. The class given is ADME.

For data set [6], the target named is T3, Cytochrome P450 1A2 (Homo sapiens, UniProt P05177).
T3 sequence (P05177 whole entry): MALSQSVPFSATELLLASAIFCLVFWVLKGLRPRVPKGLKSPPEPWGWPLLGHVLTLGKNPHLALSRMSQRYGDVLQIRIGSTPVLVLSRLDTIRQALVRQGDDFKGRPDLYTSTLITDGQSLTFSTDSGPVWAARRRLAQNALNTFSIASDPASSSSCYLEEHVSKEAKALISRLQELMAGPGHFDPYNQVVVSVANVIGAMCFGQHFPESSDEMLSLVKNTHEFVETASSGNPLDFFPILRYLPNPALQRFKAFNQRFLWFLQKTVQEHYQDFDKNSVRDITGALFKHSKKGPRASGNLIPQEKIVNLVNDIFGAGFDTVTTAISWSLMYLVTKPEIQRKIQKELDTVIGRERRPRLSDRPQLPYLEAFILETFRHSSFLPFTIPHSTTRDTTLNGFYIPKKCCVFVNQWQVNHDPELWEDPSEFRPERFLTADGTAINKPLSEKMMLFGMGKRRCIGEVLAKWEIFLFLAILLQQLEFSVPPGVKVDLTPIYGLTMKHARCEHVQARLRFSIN
Briefly: Inhibition of CYP1A2 (unknown origin). It is filed as ADME.

Data set [7] has as its target T4, Free fatty acid receptor 1 (Homo sapiens, UniProt O14842). The experiment in a line: Agonist activity at human GPR40 expressed in human HEK293 cells assessed as increase in intracellular calcium flux after 10 mins by fluorescence assay. It is filed as functional, cell-based. In a few lines:
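Human GPR40 activity read by calcium mobilization to give EC50. Mean ± SD, n = 3.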
For orientation: A change in cytosolic calcium serves as a functional read-out for many receptors and channels.

Data set [8] in a line: Elimination half life in Sprague-Dawley rat at 10 mg/kg, po by LC-ESI-MS analysis. It is filed as ADME, organism-based. The conditions noted are these: in vivo, read-out: beta t1/2 (converted). The method, boiled down:
as §1

Data set [9] deals with T4, Free fatty acid receptor 1. Briefly: Agonist activity at human GPR40 expressed in human HEK293 cells assessed as increase in intracellular calcium flux after 10 mins by fluorescence assay relative to linoleic acid. The class given is functional, cell-based. The method, boiled down:
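Human GPR40 activity read by calcium mobilization to give EC50. Emax expressed relative to linoleic acid as 100%. Mean ± SD, n = 3.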

A short description of data set [10]: Elimination half life in Sprague-Dawley rat at 1 mg/kg, iv by LC-ESI-MS analysis. It is filed as ADME, organism-based. The conditions noted are these: in vivo, read-out: beta t1/2 (converted). The method, boiled down:
as §1

The nature of data set [11]: Oral bioavailability in Sprague-Dawley rat at 3 mg/kg by LC-ESI-MS analysis. The conditions noted are these: in vivo. The class given is ADME, organism-based. In a few lines: as §1
Data set [12] in a line: AUC (0 to t) in Sprague-Dawley rat at 3 mg/kg, po by LC-ESI-MS analysis. It is filed as ADME, organism-based. The conditions noted are these: in vivo. In a few lines: as §1

pEC50, pIC50: −log10 of the molar value.

T4 sequence (O14842 whole entry): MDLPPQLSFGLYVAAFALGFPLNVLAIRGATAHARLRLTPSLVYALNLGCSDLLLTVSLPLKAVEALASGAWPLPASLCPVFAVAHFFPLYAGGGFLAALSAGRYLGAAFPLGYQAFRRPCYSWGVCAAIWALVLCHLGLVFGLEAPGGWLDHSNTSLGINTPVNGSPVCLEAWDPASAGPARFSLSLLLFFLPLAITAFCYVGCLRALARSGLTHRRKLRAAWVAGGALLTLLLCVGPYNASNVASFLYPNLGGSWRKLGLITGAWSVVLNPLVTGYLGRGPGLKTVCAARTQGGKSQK
Sequence of ATP-binding cassette sub-family C member 2 (Q92887 whole entry): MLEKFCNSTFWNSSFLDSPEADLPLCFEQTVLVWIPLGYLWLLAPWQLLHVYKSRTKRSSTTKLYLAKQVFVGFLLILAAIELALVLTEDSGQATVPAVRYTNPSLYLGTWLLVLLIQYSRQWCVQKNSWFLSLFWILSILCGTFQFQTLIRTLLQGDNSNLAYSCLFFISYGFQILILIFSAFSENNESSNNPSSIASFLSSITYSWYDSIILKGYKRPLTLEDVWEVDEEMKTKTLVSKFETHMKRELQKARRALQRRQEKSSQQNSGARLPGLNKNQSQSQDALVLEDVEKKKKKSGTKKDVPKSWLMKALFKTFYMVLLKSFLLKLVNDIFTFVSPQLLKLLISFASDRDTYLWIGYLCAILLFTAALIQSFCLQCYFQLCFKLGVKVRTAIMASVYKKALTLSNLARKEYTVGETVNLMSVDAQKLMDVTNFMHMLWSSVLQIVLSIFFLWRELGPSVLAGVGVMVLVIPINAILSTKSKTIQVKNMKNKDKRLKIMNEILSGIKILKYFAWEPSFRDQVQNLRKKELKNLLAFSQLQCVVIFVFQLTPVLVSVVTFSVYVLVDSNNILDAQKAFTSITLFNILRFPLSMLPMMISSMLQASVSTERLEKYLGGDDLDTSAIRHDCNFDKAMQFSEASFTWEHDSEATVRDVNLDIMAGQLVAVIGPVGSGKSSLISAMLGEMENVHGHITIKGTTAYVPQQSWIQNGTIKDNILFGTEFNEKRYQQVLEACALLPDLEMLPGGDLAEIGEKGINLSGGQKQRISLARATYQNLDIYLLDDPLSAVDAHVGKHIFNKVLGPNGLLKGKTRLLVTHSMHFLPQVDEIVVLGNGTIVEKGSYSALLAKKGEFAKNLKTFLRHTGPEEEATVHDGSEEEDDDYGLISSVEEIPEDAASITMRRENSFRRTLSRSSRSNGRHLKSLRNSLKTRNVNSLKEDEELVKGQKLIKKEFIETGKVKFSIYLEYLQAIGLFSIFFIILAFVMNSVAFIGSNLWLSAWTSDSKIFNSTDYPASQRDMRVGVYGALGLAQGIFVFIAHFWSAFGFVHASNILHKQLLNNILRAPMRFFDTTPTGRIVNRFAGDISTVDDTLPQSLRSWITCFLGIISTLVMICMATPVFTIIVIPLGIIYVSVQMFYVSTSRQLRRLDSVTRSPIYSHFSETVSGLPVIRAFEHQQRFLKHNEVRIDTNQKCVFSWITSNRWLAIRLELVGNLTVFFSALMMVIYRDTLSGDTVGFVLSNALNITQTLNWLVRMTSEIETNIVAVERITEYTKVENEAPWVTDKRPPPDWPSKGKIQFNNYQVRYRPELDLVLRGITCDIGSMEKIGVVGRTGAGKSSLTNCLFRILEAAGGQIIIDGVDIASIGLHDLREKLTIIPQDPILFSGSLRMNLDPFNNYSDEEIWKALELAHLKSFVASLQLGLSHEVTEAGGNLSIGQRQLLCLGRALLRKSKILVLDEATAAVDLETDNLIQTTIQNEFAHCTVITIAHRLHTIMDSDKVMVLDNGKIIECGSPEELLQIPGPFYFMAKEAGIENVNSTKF

Regarding `CC#C[C@@H](CC(=O)O)c1ccc(OC[C@H]2COc3ccc(Cl)cc3O2)cc1`, the pIC50 in [1] is under 4.00; in data set [2] it was under 4.00; in [5], 4.40; in data set [6] it was under 4.00. For the same molecule, in data set [3], the Tmax turned out to be 3 h. Also, the Activity entry in data set [4] is recorded as “Non-Toxic”. The pEC50 in [7] was 7.30. For the same molecule, the half-life in [8] was 25.7 h; in data set [10], 13.2 h. The Emax in data set [9] amounted to 86%. Further, in data set [11], the bioavailability amounted to 65.5%. The molecule also yielded an AUC(0-t) in [12] of 140 µg·h/mL.

Broadly, the pIC50 is −log10 of the IC50, conventionally taken in molar units. A lower pIC50 goes with a large IC50. For orientation: Tmax means the time at which the peak concentration occurs. Usually pEC50 stands for −log10 of the EC50, conventionally taken in molar units. By Emax is commonly meant the greatest response seen or fitted, relative to the assay's reference. A word on the bioavailability: it is dose-corrected exposure relative to a reference, in per cent. Read a high bioavailability as good availability. Broadly, the AUC(0-t) is exposure summed from dosing to a finite time, without extrapolation to infinity. Low readings indicate low exposure, high ones high exposure.
